Assay results taken from article PMC2191014 (The Journal of Experimental Medicine, 1993).
Non-standard residues stand in square brackets, D forms with d. Residues, ends and D or L forms follow the SMILES beside them.

What was measured:
Ad = biological target: T1, Ad (Mus musculus, UniProt P01921+P04228); experiment: Competition for antigen presentation of OVA 323-339 to hybridoma DO11.10; format: cell-based
T1 sequence (P01921 28-265): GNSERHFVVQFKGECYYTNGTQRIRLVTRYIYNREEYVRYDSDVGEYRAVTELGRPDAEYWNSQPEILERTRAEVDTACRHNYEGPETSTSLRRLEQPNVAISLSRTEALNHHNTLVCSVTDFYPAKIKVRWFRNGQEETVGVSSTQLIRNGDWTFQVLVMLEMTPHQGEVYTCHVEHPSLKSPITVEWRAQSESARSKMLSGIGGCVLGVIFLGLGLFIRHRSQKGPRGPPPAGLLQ
T1 sequence (P04228 24-256): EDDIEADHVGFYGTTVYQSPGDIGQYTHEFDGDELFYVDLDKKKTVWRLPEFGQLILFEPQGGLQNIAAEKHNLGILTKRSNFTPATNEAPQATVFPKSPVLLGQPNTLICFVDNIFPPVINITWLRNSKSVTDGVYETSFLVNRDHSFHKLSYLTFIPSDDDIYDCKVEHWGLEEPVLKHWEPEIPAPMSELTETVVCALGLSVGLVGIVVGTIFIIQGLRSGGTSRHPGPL
Method in brief: (§1)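 LK cells (2.5 × 10^4/well) served as APC. They were preincubated 24 h with antigenic peptide plus competitor peptide in RPMI 1640 with 10% FCS, then irradiated (2,000 rad) and washed. Hybridoma cells (5 × 10^4/well) were added for 24 h. Supernatant was transferred to 10^4 CTLL cells, and IL-2 was read as thymidine uptake over the last 4 h of the 24-h CTLL culture.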

[1] = Peptide-specific antibodies in mice of the Fig. 3 B experiment; format: in vivo, mouse (NOD); conditions: data not shown
Method in brief: (§2)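 ELISA on sera of individual chronically peptide-treated NOD mice at several time points. Wells were coated with 250 ng peptide in PBS at 4°C overnight and blocked with 2% BSA, 37°C, 30 min. Diluted sera ran 1 h at 37°C, then phosphatase-conjugated anti-mouse Ig, IgG or IgM (1:500) 2 h at 37°C. p-Nitrophenyl phosphate (1 mg/ml) ran 45 min, read at OD 405. Uncoated-well background was subtracted from duplicate means.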

[2] = Peptide-specific antibodies by ELISA in sera of chronically treated mice; format: in vivo, mouse (NOD); conditions: for peptide-specific IgG antibodies / peptide-specific IgM antibodies: ELISA, sera of chronically treated mice
Method in brief: as §2

NOD mice [3] = experiment: Mortality and hypersensitivity during chronic treatment, first experiment; format: in vivo, mouse (NOD); conditions: after 10-18 wk of treatment; 500 nmol chronic
Method in brief: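 Female NOD mice from 3 wk of age got 500 nmol test peptide in HBSS, i.p. and s.c. at multiple sites. Schedule: five times/week for 3 wk, five times/week for a further 3 wk, then twice weekly to 22-23 wk. Groups: 18 test-peptide, 12 nonblocking-peptide and 18 HBSS-only mice.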

NOD mice [4] = experiment: Mortality and symptoms during chronic treatment, second experiment; format: in vivo, mouse (NOD)
Method in brief: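 Female NOD mice received 500 nmol test peptide in HBSS, i.p. and s.c., from 3 wk of age for 20 wk. Thereafter peptide was co-injected with ketotifen 3 mg/kg […] (13 mice). Controls were ketotifen only (15) and HBSS only (15).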

[5] = tested on: NOD class II MHC molecule Ag7; experiment: Competition for antigen presentation of HEL 8-29 to T cell hybridoma 2D12.1; format: cell-based, mouse (NOD); conditions: APC NOD splenocytes, 80 nM HEL 8-29, competitor up to 100 μM
Method in brief: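 NOD splenocytes (2.5 × 10^5/well) served as APC. They were held 24 h with antigenic peptide and competitor in RPMI 1640 + 10% FCS, then irradiated at 2,000 rad and washed before 5 × 10^4 hybridoma cells were added. After 24 h, supernatant went onto 10^4 CTLL cells. IL-2 was measured by thymidine incorporation during the final 4 h of the 24-h CTLL culture.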

Ag7 = experiment: Screening: binding to Ag7; format: cell-based, mouse (NOD); conditions: screening of peptide panel
Ed = experiment: Competition for antigen presentation of HEL 105-120 to hybridoma 1H11.3; format: cell-based, mouse; conditions: APC LK cells, 500 nM HEL 105-120, competitor up to 100 μM
Method in brief: as §1

[6] = tested on: NOD mice, spontaneous autoimmune diabetes; experiment: Prevention of spontaneous diabetes in female NOD mice, first experiment; format: in vivo, mouse (NOD)
Method in brief: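 Female NOD mice from an SPF in-house colony were dosed from 3 wk of age with 500 nmol peptide in HBSS, i.p. and s.c. at multiple sites. The schedule was five times weekly for 3 wk, five times weekly for 3 wk more, then twice weekly to 22-23 wk. Arms: test peptide (18 mice), nonbinding control peptide (12), HBSS (18). Monitoring began at 10 wk; blood glucose ≥200 mg/dl counted as diabetic.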

Ek = experiment: Competition for antigen presentation of HEL 1-18 to hybridoma 2G7.1; format: cell-based, mouse; conditions: APC LK cells, 2 μM HEL 1-18, competitor up to 100 μM
Method in brief: as §1

[7] = tested on: Ag7-restricted T cell response; conditions: cited from earlier work

| Compound | IC50 (Ad) | animals producing antibodies against the peptide [1] | peptide-specific IgG antibodies [2] | peptide-specific IgM antibodies [2] | fraction of mice antibody negative ([2]; after 13 wk of treatment) | mortality (died/total) (NOD mice [3]) | mortality (NOD mice [4]; P1 mixed with ketotifen (3 mg/kg) after 20 wk of treatment) | symptoms after adding ketotifen (NOD mice [4]; P1 mixed with ketotifen (3 mg/kg) after first signs of postinjection fatigue (20 wk of treatment)) | effect on antigen presentation by Ad (Ad; APC LK cells, 1 μM OVA 323-339, hybridoma DO11.10, competitor up to 100 μM) | effect on antigen presentation by Ag7 [5] | binding to Ag7 (Ag7) | fraction of mice nonresponders ([2]; chronic treatment) | effect on antigen presentation by Ed (Ed) | plateau level of diabetic animals ([6]; by 22 wk of age, control groups (P2, 12 mice, or solvent)) | effect on spontaneous diabetes (summary) ([6]; chronic administration from 3 wk of age on, female NOD mice) | effect on antigen presentation by Ek (Ek) | Ag7-restricted T cell response of NOD mice [7] |
| --- | --- | --- | --- | --- | --- | --- | --- | --- | --- | --- | --- | --- | --- | --- | --- | --- | --- |
| CC(C)[C@H](NC(=O)[C@@H](NC(=O)[C@H](Cc1ccc(O)cc1)NC(=O)[C@@H](NC(=O)[C@H](N)Cc1ccc(O)cc1)[C@@H](C)O)[C@@H](C)O)C(=O)N[C@@H](Cc1c[nH]cn1)C(=O)N[C@@H](C)C(=O)N[C@@H](C)C(=O)N[C@@H](Cc1c[nH]cn1)C(=O)N[C@@H](C)C(=O)N[C@@H](Cc1ccc(O)cc1)C(=O)N[C@H](C(=O)N[C@@H](Cc1ccc(O)cc1)C(=O)N[C@@H](C(=O)O)[C@H](C)O)[C@@H](C)O [P1, yTYTVHAAHAYTYt] (H-[dY]TYTVHAAHAYTY[dT]-OH) | ~20 µM | 3 of 13 animals | IgG | no IgM | Approximately half | 6/18 | no mortality occurred | symptomless | – | – | – | – | – | – | – | – | – |
| KMKMVHAAHAKMKM [P2] | – | – | no IgG | exclusively of IgM isotype | – | 1/12 | – | – | inhibited antigen presentation | not that by As7 | fails to bind | Approximately half | not that by As7 and Ea | 60% | no effect on the disease | inhibited antigen presentation | – |
| sheep insuline: sheep insulin used as antigen in NOD mice | – | – | – | – | – | – | – | – | – | – | – | – | – | – | – | – | strong |
